Laboratory results reported in ChEMBL document CHEMBL3608232, “Exploring the Existing Drug Space for Novel pTyr Mimetic and SHP2 Inhibitors” (ACS Med Chem Lett, 2015).
Activity calls are given as the source filed them. The calls are words filed in the database; no cut-off is given here.

Experiments:
[1] = target: T1, Tyrosine-protein phosphatase non-receptor type 11 (Homo sapiens) (UniProt Q06124); assay: Inhibition of phosphatase activity of SHP2 (unknown origin) using pNPP as a substrate at 50 uM after 10 mins by spectrophotometer analysis
T1 sequence (whole entry): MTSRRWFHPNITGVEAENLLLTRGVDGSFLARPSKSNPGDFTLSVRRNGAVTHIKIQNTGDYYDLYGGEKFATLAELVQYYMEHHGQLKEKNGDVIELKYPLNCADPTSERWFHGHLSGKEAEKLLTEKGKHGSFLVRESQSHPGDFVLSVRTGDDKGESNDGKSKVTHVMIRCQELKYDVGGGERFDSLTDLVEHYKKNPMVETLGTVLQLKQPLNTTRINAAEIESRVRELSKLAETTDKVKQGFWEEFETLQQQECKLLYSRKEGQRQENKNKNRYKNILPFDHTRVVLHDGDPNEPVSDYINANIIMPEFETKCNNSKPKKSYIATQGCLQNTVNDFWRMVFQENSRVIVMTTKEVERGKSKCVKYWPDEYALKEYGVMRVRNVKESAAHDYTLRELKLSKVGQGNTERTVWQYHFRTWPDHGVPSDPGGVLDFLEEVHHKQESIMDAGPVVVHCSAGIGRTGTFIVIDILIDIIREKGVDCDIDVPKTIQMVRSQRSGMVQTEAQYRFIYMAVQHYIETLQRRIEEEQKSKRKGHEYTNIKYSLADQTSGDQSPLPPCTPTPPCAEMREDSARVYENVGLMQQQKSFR

[2] = target: T2, Serine/threonine-protein phosphatase 5 (Homo sapiens, UniProt P53041); assay: Inhibition of phosphatase activity of human PP5 using pNPP as a substrate after 10 mins by spectrophotometer analysis
T2 sequence (P53041 whole entry): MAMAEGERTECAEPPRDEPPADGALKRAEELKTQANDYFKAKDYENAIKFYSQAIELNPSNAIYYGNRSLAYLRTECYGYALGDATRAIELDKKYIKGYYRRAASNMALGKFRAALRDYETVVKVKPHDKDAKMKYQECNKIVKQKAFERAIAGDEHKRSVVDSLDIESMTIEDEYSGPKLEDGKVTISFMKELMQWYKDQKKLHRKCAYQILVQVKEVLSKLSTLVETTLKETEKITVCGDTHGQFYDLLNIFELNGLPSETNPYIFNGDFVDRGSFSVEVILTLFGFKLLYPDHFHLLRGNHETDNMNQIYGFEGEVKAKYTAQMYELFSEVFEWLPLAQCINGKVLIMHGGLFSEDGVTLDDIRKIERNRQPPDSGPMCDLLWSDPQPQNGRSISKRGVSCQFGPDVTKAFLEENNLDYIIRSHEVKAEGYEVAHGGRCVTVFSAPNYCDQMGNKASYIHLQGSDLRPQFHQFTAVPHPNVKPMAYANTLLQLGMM

NCI-H1975 [3] = assay: Cytotoxicity against human NCI-H1975 cells by MTT assay; type: functional, cell-based
[4] = target: T3, Tyrosine-protein phosphatase non-receptor type 7 (Homo sapiens, UniProt P35236); assay: Inhibition of phosphatase activity of human HePTP using pNPP as a substrate after 10 mins by spectrophotometer analysis
T3 sequence (P35236 whole entry): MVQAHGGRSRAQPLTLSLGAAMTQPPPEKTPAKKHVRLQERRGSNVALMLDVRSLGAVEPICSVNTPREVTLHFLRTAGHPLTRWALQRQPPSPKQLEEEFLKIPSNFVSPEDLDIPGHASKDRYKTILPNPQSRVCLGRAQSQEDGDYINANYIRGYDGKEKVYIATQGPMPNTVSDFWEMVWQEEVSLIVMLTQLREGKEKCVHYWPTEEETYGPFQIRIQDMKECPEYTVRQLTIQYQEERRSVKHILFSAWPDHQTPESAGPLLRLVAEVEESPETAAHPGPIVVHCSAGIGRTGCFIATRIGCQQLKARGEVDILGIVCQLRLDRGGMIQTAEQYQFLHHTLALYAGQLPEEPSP

[5] = target: T4, Low molecular weight phosphotyrosine protein phosphatase (Homo sapiens, UniProt P24666); assay: Inhibition of phosphatase activity of human LMWPTP using pNPP as a substrate after 10 mins by spectrophotometer analysis
T4 sequence (P24666 whole entry): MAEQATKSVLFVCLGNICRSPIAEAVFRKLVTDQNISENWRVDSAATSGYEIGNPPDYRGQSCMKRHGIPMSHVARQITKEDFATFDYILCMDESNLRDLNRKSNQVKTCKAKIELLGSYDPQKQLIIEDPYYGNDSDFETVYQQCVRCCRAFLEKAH

[6] = target: T1, Tyrosine-protein phosphatase non-receptor type 11 (Homo sapiens); assay: Inhibition of SHP2 in human NCI-H1975 cells assessed as reduction of EGF-induced ERK1/2 activation at 40 uM after 60 mins relative to control; type: cell-based
How it was run: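 H1975 cells were stimulated with EGF and ERK1/2 and paxillin phosphorylation was assessed by immunoblot. Band intensities were quantified, and pERK1/2/total ERK1/2 or pPaxillin(Y118)/total paxillin ratios were normalized to the reference. Blots are representative of at least two independent experiments, with quantified values given as mean ± SD.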

[7] = target: T5, Tyrosine-protein phosphatase non-receptor type 22 (Homo sapiens, UniProt Q9Y2R2); assay: Inhibition of phosphatase activity of human LYP using pNPP as a substrate after 10 mins by spectrophotometer analysis
T5 sequence (Q9Y2R2 whole entry): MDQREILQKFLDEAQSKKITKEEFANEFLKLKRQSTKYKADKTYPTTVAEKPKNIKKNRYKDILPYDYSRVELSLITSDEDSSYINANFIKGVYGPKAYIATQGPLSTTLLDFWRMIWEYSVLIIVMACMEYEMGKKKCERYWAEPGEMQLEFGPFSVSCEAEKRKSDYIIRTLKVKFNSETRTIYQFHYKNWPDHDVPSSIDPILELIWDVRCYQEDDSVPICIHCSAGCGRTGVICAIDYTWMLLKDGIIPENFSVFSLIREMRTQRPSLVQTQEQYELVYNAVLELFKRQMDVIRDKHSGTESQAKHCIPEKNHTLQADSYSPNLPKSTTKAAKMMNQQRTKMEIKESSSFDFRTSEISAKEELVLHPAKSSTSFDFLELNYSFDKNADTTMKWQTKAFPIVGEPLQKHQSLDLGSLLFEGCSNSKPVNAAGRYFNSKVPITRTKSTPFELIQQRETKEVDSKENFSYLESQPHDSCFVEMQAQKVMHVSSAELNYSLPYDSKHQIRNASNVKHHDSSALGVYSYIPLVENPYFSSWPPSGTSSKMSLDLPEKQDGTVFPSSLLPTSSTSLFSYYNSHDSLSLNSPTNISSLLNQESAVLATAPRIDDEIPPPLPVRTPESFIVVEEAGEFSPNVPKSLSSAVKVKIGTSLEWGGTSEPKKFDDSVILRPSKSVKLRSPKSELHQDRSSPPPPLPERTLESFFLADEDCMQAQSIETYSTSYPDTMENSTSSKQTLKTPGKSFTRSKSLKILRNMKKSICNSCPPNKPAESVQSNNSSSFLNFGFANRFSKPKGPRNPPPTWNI

[8] = target: Receptor-type tyrosine-protein phosphatase F (Homo sapiens, UniProt P10586); assay: Inhibition of phosphatase activity of human LAR using pNPP as a substrate after 10 mins by spectrophotometer analysis
[9] = target: Dual specificity protein phosphatase 3 (Homo sapiens, UniProt P51452); assay: Inhibition of phosphatase activity of human VHR using pNPP as a substrate after 10 mins by spectrophotometer analysis
[10] = target: T6, Tyrosine-protein phosphatase non-receptor type 9 (Homo sapiens, UniProt P43378); assay: Inhibition of phosphatase activity of human Meg2 using pNPP as a substrate after 10 mins by spectrophotometer analysis
T6 sequence (P43378 whole entry): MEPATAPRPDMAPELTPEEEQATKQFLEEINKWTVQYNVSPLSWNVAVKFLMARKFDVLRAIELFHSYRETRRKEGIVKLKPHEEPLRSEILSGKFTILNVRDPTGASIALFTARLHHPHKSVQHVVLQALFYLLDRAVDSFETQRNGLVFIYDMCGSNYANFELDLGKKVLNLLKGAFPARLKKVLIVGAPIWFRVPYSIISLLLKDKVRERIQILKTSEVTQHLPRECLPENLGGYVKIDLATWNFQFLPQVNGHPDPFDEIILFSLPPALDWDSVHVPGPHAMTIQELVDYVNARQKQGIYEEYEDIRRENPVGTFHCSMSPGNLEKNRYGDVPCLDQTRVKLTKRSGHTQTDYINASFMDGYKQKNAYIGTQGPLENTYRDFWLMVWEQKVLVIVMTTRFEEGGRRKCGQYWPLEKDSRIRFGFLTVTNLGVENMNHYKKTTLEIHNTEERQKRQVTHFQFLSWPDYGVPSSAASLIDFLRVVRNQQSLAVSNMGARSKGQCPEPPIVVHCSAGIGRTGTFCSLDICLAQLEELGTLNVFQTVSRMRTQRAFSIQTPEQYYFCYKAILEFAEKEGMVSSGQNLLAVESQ

[11] = target: Receptor-type tyrosine-protein phosphatase gamma (Homo sapiens, UniProt P23470); assay: Inhibition of phosphatase activity of human PTPgamma using pNPP as a substrate after 10 mins by spectrophotometer analysis
[12] = target: Receptor-type tyrosine-protein phosphatase epsilon (Homo sapiens, UniProt P23469); assay: Inhibition of phosphatase activity of human PTPepsilon using pNPP as a substrate after 10 mins by spectrophotometer analysis
[13] = target: T1, Tyrosine-protein phosphatase non-receptor type 11 (Homo sapiens); assay: Inhibition of SHP2 in human NCI-H1975 cells assessed as increase in EGF-induced paxillin phosphorylation at Y118 at 40 uM after 60 mins relative to control
MDA-MB-231 [14] = assay: Cytotoxicity against human MDA-MB-231 cells by MTT assay; type: functional, cell-based
[15] = target: Receptor-type tyrosine-protein phosphatase alpha (Homo sapiens, UniProt P18433); assay: Inhibition of phosphatase activity of human PTPalpha using pNPP as a substrate after 10 mins by spectrophotometer analysis
[16] = target: T7, Tyrosine-protein phosphatase non-receptor type 11 (Homo sapiens, UniProt Q06124); assay: Competitive inhibition of phosphatase activity of SHP2 (unknown origin) using pNPP as a substrate Lineweaver-Burk plot analysis
T7 sequence (Q06124 whole entry): T1 sequence (whole entry)
How it was run: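 SHP2-catalysed hydrolysis of para-nitrophenyl phosphate measured with inhibitor at 0, 0.25, 0.5 and 0.75 μM. Inhibition mode assigned from a Lineweaver–Burk (double-reciprocal) plot.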

[17] = target: Receptor-type tyrosine-protein phosphatase beta (Homo sapiens, UniProt P23467); assay: Inhibition of phosphatase activity of human PTPbeta using pNPP as a substrate after 10 mins by spectrophotometer analysis
SK-BR-3 = assay: Growth inhibition of human SKBR3 cells expressing ErbB2 in 3D matrigel after 5 days; type: functional, cell-based
[18] = target: Receptor-type tyrosine-protein phosphatase mu (Homo sapiens, UniProt P28827); assay: Inhibition of phosphatase activity of human PTPmu using pNPP as a substrate after 10 mins by spectrophotometer analysis
[19] = target: T8, Dual specificity protein phosphatase CDC14A (Homo sapiens, UniProt Q9UNH5); assay: Inhibition of phosphatase activity of human CDC14A using pNPP as a substrate after 10 mins by spectrophotometer analysis
T8 sequence (Q9UNH5 whole entry): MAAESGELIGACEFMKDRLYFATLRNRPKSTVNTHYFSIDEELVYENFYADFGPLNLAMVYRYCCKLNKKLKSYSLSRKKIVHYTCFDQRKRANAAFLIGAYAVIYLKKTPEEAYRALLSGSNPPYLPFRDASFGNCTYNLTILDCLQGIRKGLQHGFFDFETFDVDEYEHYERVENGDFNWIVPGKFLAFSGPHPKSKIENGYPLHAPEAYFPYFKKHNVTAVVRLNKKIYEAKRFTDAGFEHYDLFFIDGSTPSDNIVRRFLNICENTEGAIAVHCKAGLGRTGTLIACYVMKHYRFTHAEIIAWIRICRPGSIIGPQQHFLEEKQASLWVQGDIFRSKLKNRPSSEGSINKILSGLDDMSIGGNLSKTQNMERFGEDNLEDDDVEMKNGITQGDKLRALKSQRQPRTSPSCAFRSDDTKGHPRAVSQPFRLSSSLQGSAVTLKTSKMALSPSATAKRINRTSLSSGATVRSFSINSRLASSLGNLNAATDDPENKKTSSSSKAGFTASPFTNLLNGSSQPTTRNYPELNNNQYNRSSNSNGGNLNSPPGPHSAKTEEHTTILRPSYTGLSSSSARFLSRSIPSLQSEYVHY

MDA-MB-231 [20] = assay: Cytotoxicity against human MDA-MB-231 cells at 20 to 40 uM by MTT assay; type: functional, cell-based
NCI-H1975 [21] = assay: Cytotoxicity against human NCI-H1975 cells at 20 to 40 uM by MTT assay; type: functional, cell-based

Chain of Dual specificity protein phosphatase 3 (P51452 whole entry): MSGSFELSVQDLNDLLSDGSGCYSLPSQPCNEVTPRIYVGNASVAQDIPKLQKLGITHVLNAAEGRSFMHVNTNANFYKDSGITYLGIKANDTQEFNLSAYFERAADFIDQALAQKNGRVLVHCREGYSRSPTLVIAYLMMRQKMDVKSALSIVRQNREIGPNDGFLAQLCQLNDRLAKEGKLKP
Chain of Receptor-type tyrosine-protein phosphatase gamma (P23470 whole entry): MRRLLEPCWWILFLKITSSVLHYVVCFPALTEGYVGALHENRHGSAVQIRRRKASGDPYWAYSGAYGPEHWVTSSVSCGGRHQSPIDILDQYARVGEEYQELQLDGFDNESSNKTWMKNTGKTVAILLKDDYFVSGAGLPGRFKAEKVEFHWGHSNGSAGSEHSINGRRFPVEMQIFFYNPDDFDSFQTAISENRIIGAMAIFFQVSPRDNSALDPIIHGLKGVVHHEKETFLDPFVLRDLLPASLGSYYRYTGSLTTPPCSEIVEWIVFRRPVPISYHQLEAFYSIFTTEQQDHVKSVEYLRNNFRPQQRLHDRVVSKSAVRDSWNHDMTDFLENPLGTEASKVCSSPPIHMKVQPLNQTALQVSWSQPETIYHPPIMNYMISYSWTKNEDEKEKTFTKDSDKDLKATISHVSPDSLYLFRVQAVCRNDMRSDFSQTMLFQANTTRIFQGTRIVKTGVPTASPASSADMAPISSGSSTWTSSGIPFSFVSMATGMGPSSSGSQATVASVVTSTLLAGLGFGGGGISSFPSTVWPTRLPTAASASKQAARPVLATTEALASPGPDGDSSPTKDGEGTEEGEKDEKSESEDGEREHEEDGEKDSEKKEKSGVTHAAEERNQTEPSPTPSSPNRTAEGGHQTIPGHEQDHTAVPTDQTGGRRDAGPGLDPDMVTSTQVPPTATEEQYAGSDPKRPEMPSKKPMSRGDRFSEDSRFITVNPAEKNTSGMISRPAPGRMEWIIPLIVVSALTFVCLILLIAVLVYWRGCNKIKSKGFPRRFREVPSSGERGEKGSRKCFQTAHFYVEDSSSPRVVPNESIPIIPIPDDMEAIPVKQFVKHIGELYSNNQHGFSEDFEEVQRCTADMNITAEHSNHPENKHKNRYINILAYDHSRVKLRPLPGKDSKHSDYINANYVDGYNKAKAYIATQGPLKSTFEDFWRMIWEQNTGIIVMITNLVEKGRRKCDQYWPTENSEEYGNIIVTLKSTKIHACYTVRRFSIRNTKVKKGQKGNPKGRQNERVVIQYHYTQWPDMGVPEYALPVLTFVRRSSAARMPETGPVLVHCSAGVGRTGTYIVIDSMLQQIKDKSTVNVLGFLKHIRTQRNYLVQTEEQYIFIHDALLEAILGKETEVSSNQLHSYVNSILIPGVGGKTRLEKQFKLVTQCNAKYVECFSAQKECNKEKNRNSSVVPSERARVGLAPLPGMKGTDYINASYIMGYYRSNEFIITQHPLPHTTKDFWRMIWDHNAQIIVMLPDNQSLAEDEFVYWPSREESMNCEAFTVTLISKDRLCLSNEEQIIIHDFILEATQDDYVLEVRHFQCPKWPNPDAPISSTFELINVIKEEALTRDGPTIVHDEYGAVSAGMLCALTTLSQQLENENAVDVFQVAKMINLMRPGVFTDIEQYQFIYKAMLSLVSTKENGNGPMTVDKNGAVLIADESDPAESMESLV
Chain of Receptor-type tyrosine-protein phosphatase beta (P23467 whole entry): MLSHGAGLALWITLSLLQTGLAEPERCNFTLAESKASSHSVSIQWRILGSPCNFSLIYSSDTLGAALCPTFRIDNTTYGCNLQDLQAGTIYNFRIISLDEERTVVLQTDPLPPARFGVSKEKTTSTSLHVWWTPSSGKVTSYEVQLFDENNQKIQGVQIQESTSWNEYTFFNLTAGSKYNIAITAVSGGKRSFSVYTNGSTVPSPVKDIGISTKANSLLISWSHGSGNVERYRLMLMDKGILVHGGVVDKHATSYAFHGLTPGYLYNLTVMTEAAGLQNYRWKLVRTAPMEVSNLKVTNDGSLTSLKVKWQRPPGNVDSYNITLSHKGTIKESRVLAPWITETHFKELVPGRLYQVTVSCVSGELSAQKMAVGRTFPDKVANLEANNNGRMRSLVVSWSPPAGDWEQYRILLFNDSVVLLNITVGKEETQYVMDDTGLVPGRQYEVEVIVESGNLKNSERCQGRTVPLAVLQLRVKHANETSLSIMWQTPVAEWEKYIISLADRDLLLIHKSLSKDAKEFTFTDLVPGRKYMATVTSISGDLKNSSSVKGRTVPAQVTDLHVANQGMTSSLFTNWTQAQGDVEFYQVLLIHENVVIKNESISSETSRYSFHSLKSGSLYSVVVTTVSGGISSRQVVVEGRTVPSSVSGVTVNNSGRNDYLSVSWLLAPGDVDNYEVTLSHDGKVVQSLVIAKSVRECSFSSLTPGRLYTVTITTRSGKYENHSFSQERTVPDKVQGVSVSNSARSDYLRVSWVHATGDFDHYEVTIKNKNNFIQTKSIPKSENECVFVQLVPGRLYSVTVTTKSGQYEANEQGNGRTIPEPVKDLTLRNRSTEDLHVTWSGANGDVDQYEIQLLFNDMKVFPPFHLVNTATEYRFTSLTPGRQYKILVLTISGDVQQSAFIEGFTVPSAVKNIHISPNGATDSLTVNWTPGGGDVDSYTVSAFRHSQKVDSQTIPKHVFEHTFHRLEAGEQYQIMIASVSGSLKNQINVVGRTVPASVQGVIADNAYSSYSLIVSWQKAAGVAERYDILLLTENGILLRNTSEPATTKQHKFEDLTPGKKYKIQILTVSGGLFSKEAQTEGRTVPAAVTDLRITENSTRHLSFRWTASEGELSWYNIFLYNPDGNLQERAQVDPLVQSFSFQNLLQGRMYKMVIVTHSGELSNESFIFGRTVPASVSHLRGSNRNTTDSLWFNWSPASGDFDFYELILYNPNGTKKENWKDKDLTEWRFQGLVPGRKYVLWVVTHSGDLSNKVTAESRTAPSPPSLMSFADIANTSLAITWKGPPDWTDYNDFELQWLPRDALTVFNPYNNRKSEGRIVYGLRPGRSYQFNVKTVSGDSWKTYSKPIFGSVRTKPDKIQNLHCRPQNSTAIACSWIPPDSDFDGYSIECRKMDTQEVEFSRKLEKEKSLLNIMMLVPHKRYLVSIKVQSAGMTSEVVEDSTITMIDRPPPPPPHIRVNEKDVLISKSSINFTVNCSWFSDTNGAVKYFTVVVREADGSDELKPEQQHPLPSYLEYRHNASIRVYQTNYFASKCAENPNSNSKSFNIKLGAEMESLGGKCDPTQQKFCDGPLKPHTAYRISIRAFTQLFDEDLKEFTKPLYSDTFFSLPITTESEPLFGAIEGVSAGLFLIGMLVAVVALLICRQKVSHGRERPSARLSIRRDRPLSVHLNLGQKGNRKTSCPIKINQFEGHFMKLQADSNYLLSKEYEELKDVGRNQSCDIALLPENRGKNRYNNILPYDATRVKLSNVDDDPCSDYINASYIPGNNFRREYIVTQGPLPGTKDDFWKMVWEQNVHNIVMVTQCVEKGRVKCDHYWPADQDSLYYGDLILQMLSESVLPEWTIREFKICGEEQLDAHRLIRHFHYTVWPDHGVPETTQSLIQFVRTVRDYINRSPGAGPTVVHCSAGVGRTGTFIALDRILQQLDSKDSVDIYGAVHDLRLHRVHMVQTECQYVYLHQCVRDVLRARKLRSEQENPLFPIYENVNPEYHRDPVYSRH
Chain of Receptor-type tyrosine-protein phosphatase mu (P28827 whole entry): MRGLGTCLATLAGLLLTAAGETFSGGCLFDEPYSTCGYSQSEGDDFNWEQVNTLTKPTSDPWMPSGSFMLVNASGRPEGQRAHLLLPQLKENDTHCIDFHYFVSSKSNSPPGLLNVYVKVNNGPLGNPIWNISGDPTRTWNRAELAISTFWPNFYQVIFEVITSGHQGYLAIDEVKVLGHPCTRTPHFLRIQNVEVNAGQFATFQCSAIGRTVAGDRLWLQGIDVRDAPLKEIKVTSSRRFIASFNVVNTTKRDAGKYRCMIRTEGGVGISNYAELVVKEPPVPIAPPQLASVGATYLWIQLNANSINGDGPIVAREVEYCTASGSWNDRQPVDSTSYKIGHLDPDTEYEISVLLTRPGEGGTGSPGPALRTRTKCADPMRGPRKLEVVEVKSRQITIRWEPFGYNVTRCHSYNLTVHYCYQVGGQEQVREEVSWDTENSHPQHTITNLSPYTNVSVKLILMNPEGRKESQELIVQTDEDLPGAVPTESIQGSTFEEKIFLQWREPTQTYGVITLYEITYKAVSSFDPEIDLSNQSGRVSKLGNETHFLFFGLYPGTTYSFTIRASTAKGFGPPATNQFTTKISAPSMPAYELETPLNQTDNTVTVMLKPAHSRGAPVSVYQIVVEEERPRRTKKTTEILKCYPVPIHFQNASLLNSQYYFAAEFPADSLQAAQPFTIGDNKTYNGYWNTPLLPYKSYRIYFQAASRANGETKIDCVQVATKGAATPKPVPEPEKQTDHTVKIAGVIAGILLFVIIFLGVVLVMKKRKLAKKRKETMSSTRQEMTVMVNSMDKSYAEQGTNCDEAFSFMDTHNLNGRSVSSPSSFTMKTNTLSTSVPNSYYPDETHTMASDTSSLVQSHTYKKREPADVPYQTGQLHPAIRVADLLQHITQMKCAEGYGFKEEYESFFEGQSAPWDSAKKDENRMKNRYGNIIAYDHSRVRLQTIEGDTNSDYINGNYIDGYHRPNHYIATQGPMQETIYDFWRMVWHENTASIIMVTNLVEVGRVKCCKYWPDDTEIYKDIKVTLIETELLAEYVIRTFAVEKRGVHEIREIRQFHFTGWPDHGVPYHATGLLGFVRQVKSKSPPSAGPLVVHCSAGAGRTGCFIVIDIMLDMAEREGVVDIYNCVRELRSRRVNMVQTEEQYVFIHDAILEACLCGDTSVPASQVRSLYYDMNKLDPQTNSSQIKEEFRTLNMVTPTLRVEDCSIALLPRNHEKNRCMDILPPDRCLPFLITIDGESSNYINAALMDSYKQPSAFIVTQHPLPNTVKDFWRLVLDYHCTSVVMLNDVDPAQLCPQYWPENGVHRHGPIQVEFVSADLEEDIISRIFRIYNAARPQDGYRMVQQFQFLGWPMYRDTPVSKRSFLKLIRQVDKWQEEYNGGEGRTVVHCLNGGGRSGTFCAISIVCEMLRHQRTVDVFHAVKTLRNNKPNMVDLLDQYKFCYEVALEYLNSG

| IC50 [2] [µM] | IC50 [4] [µM] | IC50 [5] [µM] | fold change (FC) [6] | IC50 [7] [µM] | IC50 [8] [µM] | IC50 [9] [µM] | IC50 [10] [µM] | IC50 [11] [µM] | IC50 [12] [µM] | fold change (FC) [13] | IC50 [15] [µM] | IC50 [17] [µM] | IC50 [18] [µM] | IC50 [19] [µM] | SMILES | Activity (NCI-H1975 [3]) | Activity (MDA-MB-231 [14]) | further results |
| --- | --- | --- | --- | --- | --- | --- | --- | --- | --- | --- | --- | --- | --- | --- | --- | --- | --- | --- |
|  |  |  |  |  |  |  |  |  |  |  |  |  |  |  | O=C(O)C(=O)Nc1ccc(NC(=O)C(c2ccccc2)S(=O)(=O)O)cc1 (centres undefined) |  |  | inhibition [1]: inactive |
| > 50 | > 50 | > 50 | 0.6 | > 50 | > 50 | > 50 | > 50 | > 50 | > 50 | 1.3 | > 50 | > 50 | > 50 | > 50 | O=C(Nc1ccc(I)cc1)C(=O)Nc1ccc(NC(=O)C(c2ccccc2)S(=O)(=O)O)cc1 (centres undefined) | Dose-dependent effect | Dose-dependent effect | Ki [16]: 0.51 µM; growth inhibition (GI) (SK-BR-3): Dose-dependent effect |
|  |  |  | 1 |  |  |  |  |  |  | 1.1 |  |  |  |  | O=C(Nc1ccccc1)C(=O)Nc1ccc(NC(=O)C(c2ccccc2)S(=O)(=O)O)cc1 (centres undefined) |  |  | Activity (MDA-MB-231 [20]): inactive; Activity (NCI-H1975 [21]): inactive |
| > 50 | > 50 | > 50 |  | > 50 | > 50 | > 50 | > 50 | > 50 | > 50 |  | > 50 | > 50 | > 50 | > 50 | O=C(Nc1ccc(NC(=O)C(c2ccccc2)S(=O)(=O)O)cc1)C(=O)Nc1ccc(-c2ccccc2)cc1 (centres undefined) | Dose-dependent effect | Dose-dependent effect |  |
